Measured values published in ChEMBL document CHEMBL2440072, “Identification, biological characterization and pharmacophoric analysis of a new potent and selective NK1 receptor antagonist clinical candidate” (Bioorg Med Chem, 2013).
Each block holds one compound with its values, some of them ahead of it.

Columns and labels:
Substance-P receptor [1] = biological target: T1, Substance-P receptor (Homo sapiens, UniProt P25103); assay: Displacement of [3H]SP from human recombinant NK1 receptor expressed in CHO cells after 40 mins by scintillation counting analysis; assay type: cell-based
T1 sequence (P25103 whole entry): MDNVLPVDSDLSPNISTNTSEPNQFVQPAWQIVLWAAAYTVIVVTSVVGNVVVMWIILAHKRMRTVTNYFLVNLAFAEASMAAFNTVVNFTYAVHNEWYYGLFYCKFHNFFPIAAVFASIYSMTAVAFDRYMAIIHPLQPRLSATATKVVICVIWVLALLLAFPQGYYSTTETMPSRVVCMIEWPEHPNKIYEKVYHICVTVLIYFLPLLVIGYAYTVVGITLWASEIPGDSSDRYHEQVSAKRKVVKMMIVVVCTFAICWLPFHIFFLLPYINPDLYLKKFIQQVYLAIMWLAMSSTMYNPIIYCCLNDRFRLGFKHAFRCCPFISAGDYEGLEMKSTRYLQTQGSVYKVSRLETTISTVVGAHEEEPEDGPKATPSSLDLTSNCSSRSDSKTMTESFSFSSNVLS
Procedure, shortened: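 Membranes from hNK1-CHO cells (8 µg protein) with [3H]-SP 0.5 nM in HEPES pH 7.4, 3 mM MnCl2, 0.02% BSA. Compound 1 pM–1 µM final, 40 min at room temperature. Nonspecific binding with 1 µM SP. Filtration through PEI-soaked GF/B filters, scintillation counting. IC50 fitted with slope fixed at unity, converted to Ki by Cheng-Prusoff; duplicates.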

[2] = Plasma clearance in rat at 0.5 mg/kg, iv and 1 mg/kg, po; assay type: ADME, organism-based
Procedure, shortened: (§1)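 Rat and dog pharmacokinetics derived from plasma concentrations after 0.5 mg/kg i.v. and 1 mg/kg oral dosing.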

[3] = Volume of distribution at steady state in rat at 0.5 mg/kg, iv and 1 mg/kg, po; assay type: ADME, organism-based; conditions: in vivo, read-out: Vdss; procedure, shortened: as §1
[4] = Oral bioavailability in dog at 1 mg/kg; assay type: ADME, organism-based, Canis lupus familiaris; conditions: in vivo; procedure, shortened: as §1
Substance-P receptor [5] = biological target: T1, Substance-P receptor; assay: Antagonist activity at NK1 receptor (unknown origin)
[6] = Plasma clearance in dog at 0.5 mg/kg, iv and 1 mg/kg, po; assay type: ADME, organism-based, Canis lupus familiaris; procedure, shortened: as §1
[7] = Oral bioavailability in rat at 1 mg/kg; assay type: ADME, organism-based; conditions: in vivo; procedure, shortened: as §1
Substance-P receptor [8] = biological target: T1, Substance-P receptor; conditions: CHO
[9] = Half life in dog at 0.5 mg/kg, iv and 1 mg/kg, po; assay type: ADME, organism-based, Canis lupus familiaris; conditions: in vivo; procedure, shortened: as §1
[10] = Ratio of drug uptake in brain to plasma in rat at 1 mg/kg, iv after 5 mins; assay type: ADME, organism-based; parameters: dose 1 mg/kg, route intravenous; conditions: read-out: BPR
Procedure, shortened: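 Rat brain and plasma levels measured 5 min after 1 mg/kg i.v. dose; brain/plasma ratio calculated.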

[11] = Volume of distribution at steady state in dog at 0.5 mg/kg, iv and 1 mg/kg, po; assay type: ADME, organism-based, Canis lupus familiaris; conditions: in vivo, read-out: Vdss; procedure, shortened: as §1
[12] = Half life in rat at 0.5 mg/kg, iv and 1 mg/kg, po; assay type: ADME, organism-based; conditions: in vivo; procedure, shortened: as §1
Meriones unguiculatus [13] = assay: Antidepressant activity in Mongolian gerbil assessed as increase in social interaction time at 1 mg/kg, po after 1 hr (reference value: 21.2 +/- 2.9 secs); assay type: functional
[14] = biological target: Platelet-activating factor receptor (Homo sapiens, UniProt P25105); assay: Inhibition of platelet activating factor receptor (unknown origin)
Sequence of Platelet-activating factor receptor (P25105 whole entry): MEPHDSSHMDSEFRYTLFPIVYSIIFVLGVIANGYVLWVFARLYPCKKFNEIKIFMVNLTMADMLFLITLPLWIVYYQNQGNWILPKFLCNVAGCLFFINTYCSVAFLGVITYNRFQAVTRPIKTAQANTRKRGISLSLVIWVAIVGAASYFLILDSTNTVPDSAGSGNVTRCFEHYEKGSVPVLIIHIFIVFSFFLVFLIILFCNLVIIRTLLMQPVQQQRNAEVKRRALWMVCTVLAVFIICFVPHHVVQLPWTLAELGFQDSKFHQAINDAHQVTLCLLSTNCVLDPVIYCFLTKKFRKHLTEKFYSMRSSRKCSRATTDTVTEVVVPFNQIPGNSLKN

[15] = Inhibition of sodium channel site2 (unknown origin); parameters: species or system Homo sapiens
Meriones unguiculatus [16] = assay: Inhibition of GR73632-induced tapping behavior in po dosed Mongolian gerbil foot tapping model administered 1 to 24 hrs prior to GR73632 challenge; assay type: functional, organism-based
Procedure, shortened: (§2)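 Male gerbils (50–70 g) dosed orally (10 ml/kg) in 0.5% methocel with 5% DMSO, 1, 4, 8 or 24 h before icv GR73632 (3 pmol/5 µl) given under brief isoflurane. Hind foot tapping timed for 3 min; ≥7 animals per treatment.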

Meriones unguiculatus [17] = assay: Toxicity in Mongolian gerbil assessed as locomotor activity at 0.1 to 1 mg/kg, po after 1 hr; assay type: organism-based; parameters: dose 0.1-1 mg/kg, route oral; conditions: in vivo
Callithrix jacchus [18] = assay: Anxiolytic activity in marmoset human threat test model assessed as reduction in number of postures at 1 mg/kg, po preincubated for 1 hr followed by compound wash out for 3 days relative to vehicle-treated control; assay type: functional; parameters: scale not given: the % may be the effect or the level left
Procedure, shortened: (§3)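 Marmosets, both sexes, >2 years, 300–500 g, preselected for ≥10 postures in 2 min. Oral dosing 0.3–10 mg/kg (1 ml/kg) in 0.5% methocel with 1% DMSO, 1 h before a human-observer threat test. Blind random crossover, ≥3 day washout, 4–7 animals. Postures counted; paired t-test against matched vehicle.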

[19] = Displacement of [3H]GR205171 from marmoset cerebral striatum NK1 receptor after 60 mins by scintillation counting analysis; parameters: species or system Callithrix jacchus
Procedure, shortened: (§4)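 Brain membranes used: gerbil cortex/striatum (0.055 mg protein) or marmoset striatum (0.080 mg). Radioligand [3H]-GR205171 0.2 nM, compound 1 pM–1 µM final, in HEPES pH 7.4, MnCl2, BSA plus protease inhibitors. Incubation 60 min at room temperature; nonspecific binding with 1 µM GR205171. Filtration on GF/C, scintillation counting; LIGAND fit, duplicates.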

Callithrix jacchus [20] = assay: Anxiolytic activity in marmoset human threat test model assessed as reduction in number of postures at 0.3 mg/kg, po preincubated for 1 hr followed by compound wash out for 3 days relative to vehicle-treated control; assay type: functional; parameters: scale not given: the % may be the effect or the level left; procedure, shortened: as §3
[21] = Inhibition of sigma2 receptor (unknown origin); parameters: species or system Homo sapiens
Meriones unguiculatus [22] = assay: Inhibition of GR73632-induced tapping behavior in po dosed Mongolian gerbil foot tapping model administered 4 hrs prior to GR73632 challenge; assay type: functional; conditions: read-out: ID50 (the source's name); procedure, shortened: as §2
Callithrix jacchus [23] = assay: Anxiolytic activity in marmoset human threat test model assessed as reduction in number of postures at 10 mg/kg, po preincubated for 1 hr followed by compound wash out for 3 days relative to vehicle-treated control; assay type: functional; parameters: scale not given: the % may be the effect or the level left; procedure, shortened: as §3
Substance-P receptor [24] = biological target: Substance-P receptor (Meriones unguiculatus, UniProt Q5DUB1); assay: Displacement of [3H]GR205171 from Mongolian gerbil brain NK1 receptor after 60 mins by scintillation counting analysis; procedure, shortened: as §4
Sequence of Substance-P receptor (Meriones unguiculatus, UniProt Q5DUB1) (Q5DUB1 whole entry): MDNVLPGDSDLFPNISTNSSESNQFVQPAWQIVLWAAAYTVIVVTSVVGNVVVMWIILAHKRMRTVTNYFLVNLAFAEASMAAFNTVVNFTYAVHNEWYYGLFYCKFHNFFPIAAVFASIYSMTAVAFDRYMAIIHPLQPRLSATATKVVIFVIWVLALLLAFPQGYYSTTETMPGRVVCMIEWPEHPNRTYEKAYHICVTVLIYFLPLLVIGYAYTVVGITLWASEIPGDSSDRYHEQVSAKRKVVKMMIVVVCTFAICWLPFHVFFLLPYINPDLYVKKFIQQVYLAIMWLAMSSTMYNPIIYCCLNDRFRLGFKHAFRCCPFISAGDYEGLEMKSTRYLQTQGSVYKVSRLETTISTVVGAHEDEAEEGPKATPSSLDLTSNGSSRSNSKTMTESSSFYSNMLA

Meriones unguiculatus [25] = assay: Ex vivo NK1 receptor occupancy in Mongolian gerbil striatum assessed as inhibition of [3H]-GR205171 binding at 0.1 mg/kg, po by autoradiography; assay type: functional
Procedure, shortened: (§5)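 Gerbils dosed orally (0.1–1 mg/kg) 1 h before, killed after social interaction testing. Unwashed 12 µm coronal sections incubated 10 min with 0.3 nM [3H]-GR205171; nonspecific binding with 100 nM GR205171. Imaging-plate exposure 10 days. Occupancy = 100% minus specific binding ratio treated/vehicle in striatum; 3 animals per group.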

Meriones unguiculatus [26] = assay: Ex vivo NK1 receptor occupancy in Mongolian gerbil striatum assessed as inhibition of [3H]-GR205171 binding at 1 mg/kg, po by autoradiography; assay type: functional; procedure, shortened: as §5
Meriones unguiculatus [27] = assay: Antidepressant activity in Mongolian gerbil assessed as increase in social interaction time at 0.3 mg/kg, po after 1 hr (reference value: 21.2 +/- 2.9 secs); assay type: functional
Meriones unguiculatus [28] = assay: Ex vivo NK1 receptor occupancy in Mongolian gerbil striatum assessed as inhibition of [3H]-GR205171 binding at 0.3 mg/kg, po by autoradiography; assay type: functional; procedure, shortened: as §5
Meriones unguiculatus [29] = assay: Inhibition of GR73632-induced tapping behavior in po dosed Mongolian gerbil foot tapping model administered 8 hrs prior to GR73632 challenge; assay type: functional; conditions: read-out: ID50 (the source's name); procedure, shortened: as §2
Meriones unguiculatus [30] = assay: Inhibition of GR73632-induced tapping behavior in po dosed Mongolian gerbil foot tapping model administered 24 hrs prior to GR73632 challenge; assay type: functional; conditions: read-out: ID50 (the source's name); procedure, shortened: as §2
Meriones unguiculatus [31] = assay: Inhibition of GR73632-induced tapping behavior in sc dosed Mongolian gerbil foot tapping model administered 1 hr prior to GR73632 challenge; assay type: functional; conditions: read-out: ID50
Callithrix jacchus [32] = assay: Anxiolytic activity in po dosed marmoset human threat test model assessed as reduction in number of postures preincubated for 1 hr followed by compound wash out for 3 days; assay type: functional, organism-based; procedure, shortened: as §3
Meriones unguiculatus [33] = assay: Inhibition of GR73632-induced tapping behavior in po dosed Mongolian gerbil foot tapping model administered 1 hr prior to GR73632 challenge; assay type: functional; conditions: read-out: ID50 (the source's name); procedure, shortened: as §2
Meriones unguiculatus [34] = assay: Antidepressant activity in po dosed Mongolian gerbil assessed as increase in social interaction time after 1 hr; assay type: functional, organism-based
Meriones unguiculatus [35] = assay: Antidepressant activity in Mongolian gerbil assessed as increase in social interaction time at 0.1 mg/kg, po after 1 hr (reference value: 21.2 +/- 2.9 secs); assay type: functional
[36] = Drug uptake in Mongolian gerbil brain at 1 mg/kg, po; assay type: ADME, organism-based, Meriones unguiculatus; parameters: dose 1 mg/kg, route oral; conditions: in vivo
Procedure, shortened: (§6)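 Gerbils given 1 mg/kg orally; total brain concentration and brain/plasma ratio determined.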

[37] = Ratio of drug uptake in brain to plasma in Mongolian gerbil at 1 mg/kg, po; assay type: ADME, organism-based, Meriones unguiculatus; parameters: dose 1 mg/kg, route oral; procedure, shortened: as §6
Callithrix jacchus [38] = assay: Anxiolytic activity in marmoset human threat test model assessed as reduction in number of postures at 3 mg/kg, po preincubated for 1 hr followed by compound wash out for 3 days relative to vehicle-treated control; assay type: functional; parameters: scale not given: the % may be the effect or the level left; procedure, shortened: as §3
[39] = biological target: Sigma non-opioid intracellular receptor 1 (Homo sapiens, UniProt Q99720); assay: Inhibition of sigma1 receptor (unknown origin)
Sequence of Sigma non-opioid intracellular receptor 1 (Q99720 whole entry): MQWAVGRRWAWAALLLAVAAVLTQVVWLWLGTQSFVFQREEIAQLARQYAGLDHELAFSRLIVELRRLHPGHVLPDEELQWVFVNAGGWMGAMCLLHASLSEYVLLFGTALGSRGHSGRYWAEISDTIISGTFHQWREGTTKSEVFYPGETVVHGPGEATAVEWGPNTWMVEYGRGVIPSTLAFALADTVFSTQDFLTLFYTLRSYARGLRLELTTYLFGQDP

Ki (Substance-P receptor [1]): 0.138 nM
SMILES: Cc1cc(F)ccc1[C@H]1C[C@H](N2CCN3C(=O)CC[C@@H]3C2)CCN1C(=O)N(C)[C@H](C)c1cc(C(F)(F)F)cc(C(F)(F)F)c1

clearance [2]: 37 mL/min/kg
Vd [3]: 3.2 L/kg
bioavailability [4]: 34%
SMILES: CC(=O)N1CCN([C@H]2CCN(C(=O)N(C)[C@H](C)c3cc(C(F)(F)F)cc(C(F)(F)F)c3)[C@@H](c3ccc(F)cc3C)C2)CC1 [CASOPITANT]

IC50 (Substance-P receptor [5]): 0.95 nM
SMILES: Cc1ccccc1-c1cc(N2CCN(C)CC2)ncc1N(C)C(=O)C(C)(C)c1cc(C(F)(F)F)cc(C(F)(F)F)c1 [NETUPITANT]

Ki (Substance-P receptor [1]): 0.2 nM
SMILES: Cc1cc(F)ccc1[C@H]1C[C@@H](N2CCN3C(=O)CC[C@@H]3C2)CCN1C(=O)N(C)[C@H](C)c1cc(C(F)(F)F)cc(C(F)(F)F)c1

clearance [2]: 25 mL/min/kg
clearance [6]: 11 mL/min/kg
Ki (Substance-P receptor [1]): 0.0646 nM
bioavailability [7]: 19%
pKb (Substance-P receptor [8]): 10.5
half-life [9]: 5.1 h
Vd [3]: 3.4 L/kg
Kp at 5 min [10]: 0.9
Vd [11]: 2 L/kg
bioavailability [4]: 28%
half-life [12]: 2.8 h
SMILES: Cc1cc(F)ccc1[C@H]1C[C@H](N2CCN3C(=O)CC[C@H]3C2)CCN1C(=O)N(C)[C@H](C)c1cc(C(F)(F)F)cc(C(F)(F)F)c1

IC50 (Substance-P receptor [5]): 0.61 nM
SMILES: COc1ccccc1CN1CN2CCCC1C2c1ccccc1 (configuration not stated)

IC50 (Substance-P receptor [5]): 0.04 nM
SMILES: COc1ccc(-n2cnnn2)cc1CN[C@H]1CCCN[C@H]1c1ccccc1

clearance [2]: 29 mL/min/kg
clearance [6]: 6 mL/min/kg
Ki [14]: 2270 nM
Ki [15]: 4540 nM
Ki (Substance-P receptor [1]): 0.0631 nM
bioavailability [7]: 17%
pKi [19]: 10.4
Ki [21]: 3260 nM
pKb (Substance-P receptor [8]): 10.3
half-life [9]: 6.1 h
Ki (Substance-P receptor [24]): 0.0316 nM
Vd [3]: 3.7 L/kg
Kp at 5 min [10]: 1.2
Vd [11]: 2 L/kg
Drug uptake [36]: 91 ng/g
Kp [37]: 1.2
Ki [39]: 940 nM
bioavailability [4]: 55%
half-life [12]: 2.3 h
SMILES: Cc1cc(F)ccc1[C@H]1C[C@@H](N2CCN3C(=O)CC[C@H]3C2)CCN1C(=O)N(C)[C@H](C)c1cc(C(F)(F)F)cc(C(F)(F)F)c1 [ORVEPITANT]
Time (Meriones unguiculatus [13]): 33.1 s
Activity (Meriones unguiculatus [16]): Dose-dependent effect
Activity (Meriones unguiculatus [17]): Non-toxic
Activity (Callithrix jacchus [18]): 34.9%
Activity (Callithrix jacchus [20]): 11.8%
ED50 (Meriones unguiculatus [22]): 0.09 mg/kg
Activity (Callithrix jacchus [23]): 46.4%
Occ (Meriones unguiculatus [25]): 47.8%
Occ (Meriones unguiculatus [26]): 95.2%
Time (Meriones unguiculatus [27]): 27.3 s
Occ (Meriones unguiculatus [28]): 74.6%
ED50 (Meriones unguiculatus [29]): 0.09 mg/kg
ED50 (Meriones unguiculatus [30]): 3.36 mg/kg
ED50 (Meriones unguiculatus [31]): 0.07 mg/kg
Activity (Callithrix jacchus [32]): Dose-dependent effect
ED50 (Meriones unguiculatus [33]): 0.11 mg/kg
Activity (Meriones unguiculatus [34]): Dose-dependent effect
Time (Meriones unguiculatus [35]): 22.1 s
Activity (Callithrix jacchus [38]): 36.6%
